Screening data: PubChem, Sanford-Burnham Center for Chemical Genomics
DNMT1 inh – inhibitors of human DNMT1; DNMT1 molecular beacon, Hinp1I cleavage, fluorescence; 360,000 compounds, 0.83% hits; P26358; AID 588458; inhibition (reported as % activation of signal), % at 10 µM; in the data active = inhibition above about 50%
Scp1 inh – inhibitors of human Scp-1 phosphatase; Q9GZU7; Recombinant Scp1, phosphopeptide, malachite green phosphate absorbance; inhibition, % at 20 µM; 340,000 compounds, 0.88% hits;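 active = inhibition above about 50% at 20 µM, limit read from the data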;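 note: plate controls were DMSO wells with enzyme for no effect and wells lacking enzyme for full effect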
Target sequence (Q9GZU7 76-261 limits assumed): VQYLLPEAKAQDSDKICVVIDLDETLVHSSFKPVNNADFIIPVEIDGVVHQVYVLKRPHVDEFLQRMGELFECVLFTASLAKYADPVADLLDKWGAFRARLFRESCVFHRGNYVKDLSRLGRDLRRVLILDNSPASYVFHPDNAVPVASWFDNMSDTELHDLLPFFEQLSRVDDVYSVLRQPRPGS
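Incubation: 45 min enzyme reaction at room temperature / System: truncated SCP-1 phosphatase (76-261aa) / Reagent: Phospho 17-mer peptide substrate / Buffer or medium: Acidic Tris acetate buffer with magnesium and detergent / Signal: absorbance at 630 nm / Doses: one concentration, 20 µM, with 1.0% DMSO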
SUMO1-SIM PPI – alters human SUMO1 binding to SIM partners | P63165 | inhibition, % at 20 µM | SUMO1 binding to a labelled peptide, TR-FRET, 1 h | 360,000 compounds, 0.33% hits; in the data active = inhibition above about 37%
HKDC1 inh – blocks human hexokinase HKDC1 activity; Q2TB90; recombinant HKDC1, G6PDH/diaphorase resazurin coupled fluorescence; inhibition, % at 20 µM; 340,000 compounds, 0.16% hits; AID 493160;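 active = inhibition above about 35% when tested at 20 µM, limit read from the data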;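 note: plate controls were DMSO wells with enzyme for no effect and DMSO wells lacking enzyme for full effect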
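test system = in-house recombinant HK5 (HKDC1) enzyme | amount = HKDC1 at 5 µg/mL | control set = DMSO-enzyme wells negative, buffer-substituted wells positive | compound = one dose of 20 µM, 1% DMSO | schedule = reaction time 90 min, room temperature, protected from light | technique = resorufin fluorescence at 613 nm | reagent = glucose with 1 mM ATP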
STEP block – blocks human striatal-enriched tyrosine phosphatase | P54829 | recombinant STEP, OMFP fluorogenic substrate, fluorescence | inhibition, % at 20 µM | 360,000 compounds, 0.25% hits | AID 588621;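 active = inhibition at 20 µM, scaled per plate between control wells, above about 37%, limit read from the data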;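 note: 0% = DMSO with enzyme and substrate and 100% = substrate only without enzyme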
Target sequence (P54829 whole entry, looked up): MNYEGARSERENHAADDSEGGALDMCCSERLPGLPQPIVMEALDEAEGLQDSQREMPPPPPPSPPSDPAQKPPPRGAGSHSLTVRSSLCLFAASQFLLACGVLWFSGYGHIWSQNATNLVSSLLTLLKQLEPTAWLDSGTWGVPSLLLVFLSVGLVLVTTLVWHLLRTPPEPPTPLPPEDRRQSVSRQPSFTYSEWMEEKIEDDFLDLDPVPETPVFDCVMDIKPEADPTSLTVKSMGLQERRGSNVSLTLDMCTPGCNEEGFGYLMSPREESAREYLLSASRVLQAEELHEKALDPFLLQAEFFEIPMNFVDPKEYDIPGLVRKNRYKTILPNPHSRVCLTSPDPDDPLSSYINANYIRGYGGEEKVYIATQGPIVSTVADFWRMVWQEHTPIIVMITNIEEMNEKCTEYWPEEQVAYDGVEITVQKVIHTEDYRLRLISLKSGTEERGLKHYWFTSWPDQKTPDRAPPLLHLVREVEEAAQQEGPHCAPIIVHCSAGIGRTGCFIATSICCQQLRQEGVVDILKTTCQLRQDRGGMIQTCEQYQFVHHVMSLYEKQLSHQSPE
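System: STEP (striatal-enriched tyrosine phosphatase) enzyme, cell-free; medium: Bis-Tris pH 6.0 buffer with DTT, detergent; dosing: 20 µM, 1% DMSO; times: reaction 20 min, ambient temperature; detection: fluorescence, 480/540 nm; read-out basis: normalized % inhibition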
LMPTP block – blocks human LMPTP phosphatase; recombinant LMPTP-A, OMFP fluorogenic substrate, fluorescence intensity; P24666; AID 651560; 360,000 compounds, 0.22% hits; inhibition, % at 20 µM;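 active = compounds that cut the enzyme signal by at least half of the control window in the single-dose screen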;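 note: plate controls were DMSO wells with enzyme plus substrate for no effect and substrate without enzyme for full effect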
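Material: LMPTP-A; amount: 0.625 nM enzyme; doses: single 20 µM dose; times: reaction 50 min, room temperature, dark; technique: fluorescence intensity of OMFP turnover product; benchmarks: no-enzyme and uninhibited controls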
HKDC1 act conf – confirmation of human HKDC1 activators. inhibition, % at 20 µM. 740 compounds, 14% hits. recombinant HKDC1, G6PDH/diaphorase resazurin fluorescence; hits give low values. shares compounds with HKDC1 inh;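 active = inhibition at or below a set negative limit, negative inhibition meaning the enzyme was activated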
DNMT1 interf DR – shows spectral interference in the DNMT1 beacon assay; 200 tested, under 10 active; molecular beacon fluorescence, spectral interference counter-screen; IC50, µM; shares compounds with DNMT1 inh; call rule not given here
DNMT1 inh conf – confirmation of human DNMT1 inhibitors | inhibition, % at 10 µM | 2,300 compounds, 8% hits | shares compounds with DNMT1 inh | DNMT1 molecular beacon HinP1I cleavage, fluorescence;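 active = average inhibition of at least 30% in the single-concentration confirmation test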
Beacon interf – beacon fluorescence artifact counter-screen; shares compounds with DNMT1 inh; DNMT1 molecular beacon spectral interference counterscreen, fluorescence 485/520; activation (fluorescence interference), % at 10 µM; 2,300 compounds, 1% hits; AID 602387;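 active = activation of at least 30% at 10 µM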;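 note: DNMT1 catalytic domain with a HinP1I cleavage step and a FAM/dabcyl DNA beacon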
* hit, by the source's call; nt = no result given. A selection: hits, their analogues and other compounds. The true share with any hit is near 1.8%.

SMILES | DNMT1 inh | Scp1 inh | SUMO1-SIM PPI | HKDC1 inh | STEP block | LMPTP block | DNMT1 inh conf | Beacon interf | others
CN1C(=O)C(O)N=C(c2ccccc2)c2ccccc21 (centres undefined) | 0 | -6 | -3 | -2 | 2 | 1 | nt | nt
CCc1ccccc1N1C(=O)NC(=O)/C(=C\c2cc(C)n(C)c2C)C1=O | -3 | -9 | -8 | -9 | -1 | 0 | nt | nt
COc1cc2c(cc1OC)-c1c(OC)c(OC)c(OC)c3ccnc(c13)C2=O | nt | -8 | nt | 50* | nt | nt | nt | nt | HKDC1 act conf=57
CCCCCc1nc2ccccc2c(=O)n1-c1ccccc1[N+](=O)[O-] | 1 | -1 | -17 | -7 | -1 | 1 | nt | nt
Nc1cnn(-c2ccccc2)c(=O)c1Cl | 2 | 15 | 2 | 45* | -2 | 0 | nt | nt | HKDC1 act conf=-22
O=C(Cc1ccccc1)OCCNC(=O)c1cccnc1 | 2 | -3 | 1 | -8 | -4 | -1 | nt | nt
O=C1NC(=O)C(=Cc2ccc(-c3cc(Cl)ccc3[N+](=O)[O-])o2)C(=O)N1 | 78* | 69* | 11 | 23 | 9 | 23 | 2 | -3
COc1ccc(CCn2c(O)c(C=NCc3ccc4c(c3)OCO4)c(=O)[nH]c2=O)cc1OC | -1 | -9 | 0 | 3 | 0 | 1 | nt | nt
Cc1cccc(N2C(=O)NC(=O)/C(=C\c3cc(C)n(-c4sc5c(c4C#N)CCCC5)c3C)C2=O)c1C | 71* | -7 | 54* | 72* | 3 | 3 | 15 | -3 | HKDC1 act conf=55
CCCC1(CC(C)C)C(=O)NC(=S)NC1=O | 5 | -3 | -1 | 0 | 0 | 1 | nt | nt
CC(C)(C)C1(CCO)C(=O)NC(=S)NC1=O | -1 | -5 | -1 | -4 | -4 | -1 | nt | nt
Cc1ccc(-n2c(=O)[nH]c3ccccc3c2=O)cc1[N+](=O)[O-] | -10 | nt | 10 | nt | 0 | 1 | nt | nt
c1coc(CN2Cc3ccccc3-n3nncc3C2)c1 | 1 | nt | 3 | nt | -5 | -2 | nt | nt
COc1ccc(C(SCC(NC(=O)OCc2ccccc2)C(=O)O)c2ccc(OC)cc2)cc1 (centres undefined) | 0 | nt | 5 | nt | 1 | 0 | nt | nt
CCCCn1c(NC(=O)c2ccc(Br)o2)c(C(=O)OCC)c2nc3ccccc3nc21 | 70* | -3 | 45* | 14 | -1 | 2 | -1 | -5
O=C1NC(=O)N(Cc2ccco2)C(=O)/C1=C/c1cccn1CCOc1ccccc1Cl | 69* | 6 | 20 | 21 | 0 | 3 | 22 | 0
COc1ccc2c3c1OC1[C@H](O)CCC4[C@@H](C2)N(C)CC[C@]314 (some centres undefined) | 5 | -3 | -1 | -3 | 0 | 0 | nt | nt
CN1CCc2cc3c(c4c2C1Cc1ccccc1-4)OCO3 (centres undefined) | 59* | 5 | -10 | 32 | 2 | 9 | nt | nt | HKDC1 act conf=-1
O=C1NC(=O)C(=Cc2ccc(-c3ccccc3[N+](=O)[O-])o2)C(=O)N1 | 2 | 42 | -16 | 4 | 3 | 1 | nt | nt
Cc1cccc(N2C(=O)NC(=O)/C(=C\c3ccc4c(c3)CCCN4Cc3ccccc3)C2=O)c1 | 26 | -9 | 1 | 45* | -2 | 7 | nt | nt | HKDC1 act conf=45
Cc1ccc(OP2(=O)Nc3cc(C)c(C)cc3S2)cc1 (centres undefined) | -13 | -2 | -1 | -41 | 5 | -1 | nt | nt | HKDC1 act conf=-23
Cc1ccc(N2C(=O)NC(=O)/C(=C/c3ccoc3)C2=O)cc1 | 93* | 84* | 102* | 39* | 95* | 56* | 64* | -5 | HKDC1 act conf=-3;DNMT1 interf DR=>99
CCCCCCn1c(=O)c(C(=O)Nc2ncccc2O)c(O)c2ccccc21 | 70* | 0 | 15 | -6 | 7 | 20 | 1 | 4
CC(C)(C)C(=O)C(Oc1ccc(Cl)cc1)n1cncn1 (centres undefined) | 0 | 11 | -4 | -5 | -2 | 0 | nt | nt
O=c1[nH]c(=O)n(CCc2ccc(F)cc2)c(O)c1C=NCc1ccc2c(c1)OCO2 | 78* | -6 | 0 | 4 | 14 | 50* | 1 | 3
SMILES | DNMT1 inh | Scp1 inh | SUMO1-SIM PPI | HKDC1 inh | STEP block | LMPTP block | DNMT1 inh conf | Beacon interf | others
N/C(=N\N=C/c1ccc(-c2ccc(O)c(C(=O)O)c2)o1)N[N+](=O)[O-] | 88* | 80* | 27 | 16 | 71* | 30 | 96* | -4 | DNMT1 interf DR=>99
CCCCCc1nc2c(c(=O)c3ccccc3n2C)c(=O)n1C1CCCCCC1 | 11 | 1 | 6 | 31 | 13 | 20 | nt | nt | HKDC1 act conf=17
CN1CCc2cc(O)cc3c2[C@H]1Cc1ccc(O)c(O)c1-3 | -2 | -16 | -4 | 1 | 2 | 1 | nt | nt
N#CC(C#N)=C(N)c1cccnc1 | 62* | -4 | 2 | -8 | -1 | 0 | 2 | 4
CC1(C)OC(c2ccccc2)=C/C(=C/C=C2C(=O)NC(=S)NC2=O)O1 | nt | -5 | nt | 20 | nt | nt | nt | nt
CC(C)C1C(C#N)=C(N)Oc2c1c(=O)oc1ccccc21 (centres undefined) | 1 | nt | 3 | nt | -2 | -1 | nt | nt
FC(F)(F)Oc1ccc(NC2=NCCCS2)cc1 | 2 | -11 | 1 | -5 | -2 | -2 | nt | nt
CN1/C(=C\C=C2C(=O)NC(=S)NC2=O)C(C)(C)c2ccccc21 | 81* | 0 | -35 | -7 | -61 | 20 | 55* | 51*
C=C1C(=O)OC2CC3(C)OC3C3OC3C3=CC(OC3=O)C12 (centres undefined) | 30 | nt | 6 | nt | -1 | 2 | nt | nt
O=C1C=C(N2CC2)c2ccccc2C1=O | 121* | nt | 65* | nt | 7 | 17 | 88* | -10 | DNMT1 interf DR=>99
Cn1cccc1/C=C1/C(=O)NC(=S)N(Cc2ccc(F)cc2)C1=O | 91* | 11 | 64* | 13 | 1 | 15 | 105* | -5 | DNMT1 interf DR=>99
Cc1cccc(C)c1-n1nnnc1C(C1CC1)N1CCC2(CC1)C(=O)NCN2c1ccccc1 (centres undefined) | -6 | nt | 6 | nt | 3 | 2 | nt | nt
COc1ccc(-n2nnnc2C(c2cccc3ccccc23)N2CCC3(CC2)C(=O)NCN3c2ccccc2)cc1 (centres undefined) | -24 | nt | 2 | nt | -1 | 4 | nt | nt
COc1ccc(/C=N/N=C(/N)N[N+](=O)[O-])c(OC)c1 | 3 | 0 | -10 | -1 | 1 | -1 | nt | nt
